The list is not random: actives were taken first. Their share in the collection is about 2.9%.
Apaf1 inhib = inhibitors of human Apaf-1 apoptosome, primary screen, biochemical, DEVD-Rh110 fluorescence, uHTS. reconstituted apoptosome caspase-3 activity. inhibition, % at 20 µM. 330,000 compounds, 0.71% hits. AID 489030, 2010; active = inhibition of at least 40% at 20 µM;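 also: plate controls were DMSO wells for no effect and DEVD-CHO caspase inhibitor wells for full effect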
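Assay system – apoptosome proteins · Medium – Hepes buffer, pH 7.5 · Also added – cytochrome c with DEVD-Rh110 · Timing – 30 min compound preincubation, 50 min activation, room temperature · Detection – Rh110 fluorescence, excitation 480 nm, emission 540 nm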
MEKK2 mut-MEK5 = MEK5 binding signal on mutant MEKK2 PB1, primary screen, biochemical, multiplex bead flow cytometry, Alexa488-MEK5; Alexa488-MEK5 binding to MEKK2 mutant; percent response, % at 10 µM; 290,000 compounds, 0.35% hits; in the data active = percent response above about 24%, passing the limit was not always enough
UBC13 polyUb = UBC13 polyubiquitin chain formation inhibitors, primary screen, biochemical, TR-FRET, uHTS | Ubiquitin-conjugating enzyme E2 N (Homo sapiens), P61088 | inhibition, % at 20 µM | 330,000 compounds, 0.47% hits | AID 485273, 2010; in the data active = inhibition above about 45%, passing the limit was not always enough
MEKK3 PB1 HTS = modulators of MEKK3-MEK5 PB1 binding, primary screen, biochemical, wildtype MEKK3, multiplex bead flow cytometry, Alexa488-MEK5. Mitogen-activated protein kinase kinase kinase 3 (Homo sapiens), Q99759. bead-based flow cytometry, Alexa488-MEK5 binding to MEKK3; actives lie on both sides; 0 = blocked by unlabeled MEK5, 100 = vehicle. 290,000 compounds, 1.4% hits. binding response (% of control), % at 10 µM;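 active = binding response more than 3 SD above or below the average of its plate-row segment, actives on both sides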;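 also: Alexa488 bead fluorescence after subtracting the streptavidin-only scavenger bead signal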
MEKK2wt PB1 HTS = modulators of MEK5 binding to wildtype MEKK2, primary screen, biochemical, multiplex bead flow cytometry, Alexa488-MEK5; 290,000 compounds, 1.1% hits; binding response (% of control), % at 10 µM; Alexa488-MEK5 binding to MEKK2 WT; actives lie on both sides; Mitogen-activated protein kinase kinase kinase 2 (Homo sapiens), Q9Y2U5; in the data active = binding response below about 67% or above about 130%
Casp3 counter = CASP3 inhibitor validation, counterassay for project on UBE2N polyubiquitination blockers, biochemical, one dose. 1,400 compounds, 4% hits. Recombinant caspase-3, Caspase-Glo 3/7 luminescence, 60 min. AID 488856, 2010. inhibition, % at 20 µM. shares compounds with UBC13 polyUb;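 active = mean inhibition across replicates above about 26%, limit read from the data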;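 also: plate controls were DMSO with caspase-3 for no effect and DMSO wells lacking enzyme for full effect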
UBC13 conf = UBC13 polyubiquitination inhibitors, single-point retest, confirmation, biochemical, TR-FRET, single concentration; shares compounds with UBC13 polyUb; inhibition, % at 10 µM; 1,400 compounds, 68% hits; in the data active = inhibition above about 45%
Numbers without * were called inactive; nt = no result shown.

SMILES	Apaf1 inhib	MEKK2 mut-MEK5	UBC13 polyUb	MEKK3 PB1 HTS	MEKK2wt PB1 HTS	Casp3 counter	UBC13 conf
CC(C)(C)NCc1cc(Br)ccc1OCc1cccs1	-16.2	14.0	66.0*	99.0	113.0	1.4	17.7
Cc1cccc(N2CCN(S(=O)(=O)c3cc(-c4cc(C)no4)ccc3C)CC2C)c1 (centres undefined)	12.4	-4.0	8.2	98.0	95.0	nt	nt
CCCCN(C(=O)C1CC(=O)N(c2ccc(CC)cc2)C1)c1c(N)n(CCC)c(=O)[nH]c1=O (centres undefined)	3.5	nt	-0.1	nt	nt	nt	nt
Cc1cccc(NC(=S)N=Nc2c(O)[nH]c3ccccc23)c1	1.7	0.0	59.9*	96.0	93.0	1.7	75.5*
COCCCNC(=S)NNC(=O)c1ccccn1	3.4	-16.0	88.8*	82.0	73.0	1.5	101.1*
Cc1nn(S(=O)(=O)c2ccc(F)cc2)c(C)c1S(=O)(=O)N1CCOCC1	-1.5	4.0	-0.4	101.0	102.0	nt	nt
COc1cc(-c2cc(C(=O)Nc3ccc(S(N)(=O)=O)cc3)c3ccccc3n2)cc(OC)c1OC	14.6	5.0	59.8*	105.0	99.0	-0.8	47.5*
Cc1nc(SCC(=O)Nc2nc3ccccc3s2)c(C#N)c(C)c1C	14.7	-2.0	-1.1	96.0	97.0	nt	nt
C(=N\Nc1nc(-c2ccccc2)cs1)/c1ccncc1	11.9	-4.0	10.5	100.0	93.0	nt	nt
CC1=C(C(=O)Nc2ccccc2C)C(c2ccc(C)o2)n2c(s/c(=C/c3ccccc3)c2=O)=N1 (centres undefined)	28.8	3.0	-25.4	102.0	104.0	nt	nt
O=C(O)C1CC(=O)N(c2ccc(OCc3ccc(Br)cc3)cc2)C1 (centres undefined)	7.6	4.0	-6.5	104.0	105.0	nt	nt
CNCc1cc(Br)c(OCC(=O)Nc2ccccc2OC)c(OC)c1	1.4	8.0	65.2*	102.0	118.0	3.1	103.1*
C#CCOCCOCCOCCNc1nc(N2CCN(C(=O)CCCCCCCCCCNC(=O)[C@H](CCCCN)n3cc(C)nn3)CC2)nc(N2CCN(C(=O)CCCCCCCCCCNC(=O)[C@@H]([C@H](C)CC)n3cc(CCCCCN)nn3)CC2)n1	81.5*	nt	125.5*	nt	nt	-1.2	127.8*
CCOC(=O)N1CCN(C(=O)COC(=O)C2CCN(S(=O)(=O)c3c(Cl)cccc3Cl)CC2)CC1	5.5	nt	-2.0	nt	nt	nt	nt
COc1ccc(C(=O)Nc2ccc3oc(-c4cccc(F)c4)nc3c2)cc1OC	-3.3	nt	54.1*	nt	nt	3.1	35.0
COc1ccc(CCN(C)CC(O)COc2c(C)ccc(C)c2C)cc1OC (centres undefined)	12.2	3.0	4.1	104.0	109.0	nt	nt
Cc1cc(Sc2nnc(/N=C/N(C)C)s2)c2ccccc2n1	-8.4	-3.0	55.0*	98.0	98.0	-2.4	65.3*
CC(C)c1ccc(OCC(=O)NNC(=S)NC(=O)C2CC2)cc1	6.5	5.0	61.8*	103.0	105.0	-1.4	98.6*
O=C(COC(=O)c1c[nH]c(=O)[nH]c1=O)Nc1cccc([N+](=O)[O-])c1	-7.8	nt	66.3*	nt	nt	-2.6	75.6*
Cc1ccc(OCC(=O)NNC(=S)NC(=O)C2CC2)c(C)c1	-4.6	1.0	85.1*	102.0	101.0	1.9	105.6*
O=C1CCNCCN1[C@H](CO)c1ccccc1	-8.3	3.0	-3.4	100.0	128.0	nt	nt
CCOC(=O)c1c(NC(C)=O)sc2c(OCC(O)CNC(C)(C)C)c(Br)ccc12 (centres undefined)	13.4	4.0	45.5*	118.0	135.0	-6.0	74.2*
COc1ccccc1NS(=O)(=O)c1cccc(C(=O)N/N=C/c2c(CO)cnc(C)c2O)c1	-3.1	nt	72.3*	nt	nt	0.7	19.4
Cc1cc(C)c2[nH]c(O)c(N=NC(=S)NCC3CCCO3)c2c1 (centres undefined)	-12.0	-7.0	90.9*	76.0	84.0	-5.9	93.6*

Bioassay records: PubChem, several laboratories
